Our source for the IC50, EC50 and EC90 values is ChEMBL document CHEMBL1138188, “Synthesis and anti-HIV activity of D- and L-thietanose nucleosides” (J Med Chem, 2006).

Where only a bound is given, the exact number is not on record here.

The subject of assay [1] is CCRF-CEM. Put plainly: Cytotoxicity against human CEM cells. It counts as functional, cell-based. In a few lines: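 Log-phase CEM T-lymphoblastoid cells seeded at 2.5 × 10³ cells/well with 10-fold serial compound dilutions, held 4 days at 37 °C, 5% CO₂. MTT dye added overnight, then stop-solubilization 5 h; absorbance at 570 nm.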
The test system of assay [2] is Vero. Put plainly: Cytotoxicity against Vero cells. Format: functional, cell-based. As to conditions: Chlorocebus sabaeus. In a few lines:
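Log-phase Vero cells seeded at 5 × 10³ cells/well with 10-fold serial compound dilutions, incubated 3 days at 37 °C, 5% CO₂. MTT dye added overnight, formazan solubilized 5 h, absorbance read at 570 nm.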

The subject of assay [3] is PBMC. Briefly: Cytotoxicity against human PBMC. Format: functional, cell-based. Put shortly: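 Uninfected PHA-stimulated human PBM cells, log phase, 5 × 10⁴ cells/well, exposed to 10-fold serial compound dilutions for 5 days at 37 °C, 5% CO₂. MTT overnight, formazan dissolved 5 h, read at 570 nm.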
In assay [4] the test system is Human immunodeficiency virus 1. Put plainly: Antiviral activity against HIV1 in human PBMC. Format: functional, organism-based. In a few lines:
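PHA-stimulated (2-3 days) human PBM cells from seronegative donors, infected in bulk 1 h with HIV-1 LAI (100 TCID50/1 × 10⁷ cells, flask; or 200 TCID50/6 × 10⁵ cells/well, 24-well), then added to 10-fold serial compound dilutions in RPMI-1640/16% FBS/IL-2/DEAE-dextran. 5 days, 37 °C, 5% CO₂. Supernatant RT activity by poly(rA)·oligo(dT), ³H-TTP incorporation, 2 h 37 °C; EC50/EC90 by median effect method.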

Take `OC[C@H]1[C@H](CO)S[C@@H]1n1cnc2c(O)ncnc21`: the IC50 in assay [1], in assay [2] and in assay [3] was > 100 µM in each case. Besides, the half-maximal effective concentration (EC50) in assay [4] was > 100 µM. In addition, in assay [4], the concentration for an effect of 90% (EC90) is > 100 µM.
On to `Nc1nc(O)c2ncn([C@@H]3S[C@H](CO)[C@H]3CO)c2n1`, for which the half-inhibitory concentration (IC50) in assay [1], in assay [2] and in assay [3] was > 100 µM throughout. Besides, the EC50 in assay [4] was > 100 µM. For the same compound, the concentration for an effect of 90% (EC90) in assay [4] was > 100 µM.
As to `O=c1ccn([C@@H]2S[C@H](CO)[C@H]2CO)c(=O)[nH]1`, the IC50 is 4.9 µM in assay [1], > 100 µM in assay [2] and 8.5 µM in assay [3]. The compound further had an EC50 in assay [4] of 6.9 µM. Further, the 90% effect level in assay [4] (EC90) was put at 23.1 µM.
In the case of `Cc1cn([C@@H]2S[C@H](CO)[C@H]2CO)c(=O)[nH]c1=O`, the half-maximal inhibitory concentration (IC50) in assay [1], in assay [2] and in assay [3] was > 100 µM each time. Besides, the EC50 in assay [4] is > 100 µM. Further, the EC90 in assay [4] is > 100 µM.
With `Cc1cn([C@H]2S[C@@H](CO)[C@@H]2CO)c(=O)[nH]c1=O`, the IC50 in assay [1], in assay [2] and in assay [3] was > 100 µM throughout. In addition, the EC50 in assay [4] is > 100 µM. In assay [4], the EC90 is > 100 µM.
As to `Nc1ccn([C@H]2S[C@@H](CO)[C@@H]2CO)c(=O)n1`, the concentration for half-maximal inhibition (IC50) was 45.6 µM in assay [1], > 100 µM in assay [2] and 13.1 µM in assay [3]. The compound also showed an EC50 in assay [4] of 14.1 µM. Besides, it took 47.6 µM to reach the 90% level in assay [4] (EC90).
Consider `OC[C@H]1[C@H](n2cnc3c(O)ncnc32)S[C@@H]1CO`, for which the half-maximal inhibitory concentration (IC50) in assay [1], in assay [2] and in assay [3] was > 100 µM each time. Moreover, the concentration for a half-maximal effect (EC50) in assay [4] was > 100 µM. Besides, in assay [4], the 90% effect concentration (EC90) is > 100 µM.
Turning to `Nc1nc(O)c2ncn([C@H]3S[C@@H](CO)[C@@H]3CO)c2n1`, the IC50 in assay [1], in assay [2] and in assay [3] was > 100 µM throughout. Besides, the EC50 in assay [4] was > 100 µM. Moreover, the EC90 in assay [4] is > 100 µM.
On to `Nc1nc(=O)n([C@@H]2S[C@H](CO)[C@H]2CO)cc1Br`, for which the values for the half-maximal inhibitory concentration (IC50) in assay [1], in assay [2] and in assay [3] were 1.8 µM, > 100 µM and > 100 µM, respectively. In assay [4], this compound yielded a concentration for a half-maximal effect (EC50) of 11.5 µM. Further, in assay [4], the concentration for an effect of 90% (EC90) worked out at 41.9 µM.
On to `Nc1nc(=O)n([C@@H]2S[C@H](CO)[C@H]2CO)cc1F`, for which the IC50 in assay [1] was 19 µM; in assay [2] it was > 100 µM; in assay [3], < 1 µM. This compound showed a concentration for a half-maximal effect (EC50) in assay [4] of 5.8 µM. Also, the 90% effect level in assay [4] (EC90) was put at 13.9 µM.
For the compound `Nc1ncnc2c1ncn2[C@H]1S[C@@H](CO)[C@@H]1CO`, the IC50 in assay [1], in assay [2] and in assay [3] was > 100 µM each time. The EC50 in assay [4] is > 100 µM. Besides, in assay [4], the EC90 was > 100 µM.
For `O=c1ccn([C@H]2S[C@@H](CO)[C@@H]2CO)c(=O)[nH]1`, the IC50 in assay [1], in assay [2] and in assay [3] was > 100 µM throughout. Further, the EC50 in assay [4] was > 100 µM. Besides, the EC90 in assay [4] was > 100 µM.
For `Nc1ccn([C@@H]2S[C@H](CO)[C@H]2CO)c(=O)n1`, the IC50 in assay [1] was 4.3 µM; in assay [2] it was 54.8 µM; in assay [3], ≤ 1 µM. In assay [4], this compound returned an EC50 of 1.3 µM. This compound also returned an EC90 in assay [4] of 5.3 µM.
With `Nc1ncnc2c1ncn2[C@@H]1S[C@H](CO)[C@H]1CO`, the IC50 in assay [1], in assay [2] and in assay [3] was > 100 µM each time. Also, the 50% effective concentration (EC50) in assay [4] is > 100 µM. For the same compound, the EC90 in assay [4] was > 100 µM.
As for `Nc1nc(=O)n([C@@H]2S[C@H](CO)[C@H]2CO)cc1Cl`, the 50% inhibitory concentration (IC50) in assay [1], in assay [2] and in assay [3] was > 100 µM each time. For the same compound, the half-maximal effective concentration (EC50) in assay [4] is > 100 µM. In addition, in assay [4], the EC90 was > 100 µM.
For the compound `Cc1cn([C@H]2C[C@H](N=[N+]=[N-])[C@@H](CO)O2)c(=O)[nH]c1=O` [ZIDOVUDINE], the concentration for half-maximal inhibition (IC50) in assay [3] was > 100 µM. Besides, the EC90 in assay [4] is 0.01 µM.
